KLK5 inh – human KLK5 protease inhibitors, primary screen, biochemical, 1536-well. Kallikrein-5 (Homo sapiens), Q9Y337. recombinant hK5, fluorogenic AMC substrate cleavage. hit rate 0.59% among 210,000. AID 873, 2007. inhibition, % at 5 µM;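 active = inhibition of 40% or more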;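 note: 0% = enzyme controls without compound and 100% = no-enzyme blanks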
Target sequence (Q9Y337 67-293 limits assumed): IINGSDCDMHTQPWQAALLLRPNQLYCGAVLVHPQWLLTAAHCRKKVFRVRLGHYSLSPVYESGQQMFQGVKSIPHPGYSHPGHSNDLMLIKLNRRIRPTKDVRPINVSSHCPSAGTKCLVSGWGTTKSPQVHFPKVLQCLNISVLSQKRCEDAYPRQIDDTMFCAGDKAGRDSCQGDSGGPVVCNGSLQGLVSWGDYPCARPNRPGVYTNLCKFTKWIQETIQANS
thrombin 1536 – human alpha-thrombin inhibitors, primary screen, counter-screen for coagulation protease inhibitor project, biochemical, 1536-well, fluorogenic AMC substrate | Boc-VPR-AMC fluorogenic substrate cleavage | inhibition, % at 5 µM | hit rate 0.26% among 220,000;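 active = inhibition at or above 40%; inactive = inhibition below 40%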;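 note: 0% = enzyme with no compound and 100% = wells without enzyme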
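Material: Human alpha-thrombin protein | Buffer or medium: pH 7.5 Tris-saline with Tween 20 | Reagent: Boc-VPR-AMC substrate, 15 µM final | Schedule: Reaction at ambient temperature | Detection: AMC fluorescence at 355 nm excitation and 460 nm emission | Evaluation: Percent inhibition scaled between no-compound controls and no-enzyme blanks | Controls: no-compound enzyme wells and no-enzyme blanks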
EP2 modulator – EP2 receptor modulators, cAMP readout, primary screen, cell-based, HTRF cAMP, PGE2 stimulation. Prostaglandin E2 receptor EP2 subtype (Homo sapiens), P43116. EP2-expressing cells, cAMP HTRF FRET, PGE2 co-stimulation. induction, % at 25 µM. hit rate 0.83% among 260,000. AID 940, 2007;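 active = compounds whose cAMP rise, as percent of the full-agonist control response, exceeds 60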;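 note: rat C6 glioma line stably carrying human EP2 under a CMV promoter; the protocol text gives 20 µM as final concentration; 100% = response of wells given 1 µM PGE2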
EP2 antag – human EP2 receptor antagonists, primary screen, TR-FRET cAMP, C6 glioma cells; Prostaglandin E2 receptor EP2 subtype (Homo sapiens), P43116; C6 glioma cells expressing human EP2; cells stimulated with saturating PGE2; inhibition, % at 25 µM; hit rate 0.52% among 260,000; AID 1422, 2008;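 active = percent inhibition above 40 after rounding to a whole number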;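 note: rat C6 glioma host cells with rolipram phosphodiesterase inhibitor present; the protocol text gives 20 µM as final concentration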
FXIa inh – human FXIa protease inhibitors, primary screen, biochemical, 1536-well. purified FXIa, Boc-Glu-Ala-Arg-AMC fluorogenic substrate. inhibition, % at 5 µM. hit rate 0.14% among 220,000;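 active = inhibition of at least 40%; inactive = inhibition below 40%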;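 note: fluorescence of freed AMC excited at 355 nm; 0% = enzyme without compound and 100% = no enzyme blank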
FXIIa inh – human FXIIa protease inhibitors, primary screen, biochemical, 1536-well; Coagulation factor XII (Homo sapiens), P00748; purified FXIIa, Boc-QGR-AMC fluorogenic substrate, 2 h; inhibition, % at 5 µM; hit rate 0.3% among 220,000; in the data active = inhibition above about 40%;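 note: 0% = enzyme with no compound and 100% = blank without enzyme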
EP2 confirm – cAMP induction in EP2, EP4, beta2-AR and parental cells, confirmation, counter-screen for EP2 modulator project, cell-based, five parallel assays, C6 glioma, HEK293; hit rate 47% among 1,300; cAMP HTRF induction; plus low (about EC15) PGE2 agonist; AID 1080, 2008; calls only at 20 µM (by protocol); shares compounds with EP2 modulator;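 active = cAMP induction above 50% in the main assay while under 30% in all four parallel counter assays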;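 note: rat C6 glioma cells stably expressing human EP2 receptor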
The depositor's hits bear a star. An excerpt weighted towards active compounds, which were near 2.1% of everything screened.

For NC(=O)CSc1nnc(-c2cccc(S(=O)(=O)N3CCOCC3)c2)n1C1CCCCCC1 the results were KLK5 inh -11, thrombin 1536 2, EP2 modulator 81*, EP2 antag 11, FXIa inh -3, FXIIa inh 9 and EP2 confirm inactive.
Screening O=C(Cn1nc(-c2ccncc2)oc1=O)N1CCCCCC1 returned EP2 modulator -37 and EP2 antag 10.
For CCc1cc2cc3c(cc2nc1SCC(=O)NCc1ccc(OC)cc1)OCCO3 the results were EP2 modulator 38 and EP2 antag 17.
For Clc1ccc(Cn2c(/C=C/c3ccco3)nc3ccccc32)cc1 the results were KLK5 inh -5, thrombin 1536 -3, EP2 modulator 69*, EP2 antag 9, FXIa inh 9, FXIIa inh 12 and EP2 confirm active.
CCOC(=O)c1ccccc1NC(=O)CSc1ccccc1 was read as KLK5 inh -10, thrombin 1536 -2, EP2 modulator 79*, EP2 antag 16, FXIa inh 1, FXIIa inh 10 and EP2 confirm inactive.
CCOC(=O)C(CC)n1cnc2sc3c(c2c1=O)CCCC3 (stereo unspecified) was read as EP2 modulator 11 and EP2 antag 6.
`Cc1ccc(-c2csc3ncnc(N4CCc5ccccc5C4)c23)cc1` gave KLK5 inh -6, thrombin 1536 -7, EP2 modulator 70*, EP2 antag 4, FXIa inh -6, FXIIa inh -2 and EP2 confirm inactive.
Screening CCC(C)C(=O)Nc1nnc(C)s1 (stereo unspecified) returned EP2 modulator -22 and EP2 antag 7.
Screening COc1ccc2oc(=O)c(-c3nnc(-c4cc(OC)c(OC)c(OC)c4)o3)cc2c1 returned EP2 modulator -54 and EP2 antag 9.
For O=C(c1noc2c1CCc1ccccc1-2)N1CCc2ccccc2C1 the results were KLK5 inh 30, thrombin 1536 21, EP2 modulator -13, EP2 antag 7, FXIa inh 7 and FXIIa inh 23.
`O=C(c1cc2sccc2n1Cc1ccccc1)N1CCCc2ccccc21` gave KLK5 inh 2, thrombin 1536 -1, EP2 modulator 69*, EP2 antag 4, FXIa inh 1, FXIIa inh 12 and EP2 confirm active.
Screening CC1CCC(C(C)C)C(OC(=O)COC(=O)c2ccc(=O)[nH]c2)C1 (stereo unspecified) returned KLK5 inh -4, thrombin 1536 -1, EP2 modulator 66*, EP2 antag 15, FXIa inh -1, FXIIa inh 14 and EP2 confirm inactive.
`CN(C)C(=O)CNc1n[nH]c(=S)[nH]c1=O` gave KLK5 inh 32, thrombin 1536 17, EP2 modulator -4, EP2 antag 28, FXIa inh 12 and FXIIa inh 21.
`C=CCSc1nc(Oc2ccccc2)c2sccc2n1` gave KLK5 inh -1, thrombin 1536 1, EP2 modulator 69*, EP2 antag 8, FXIa inh 1, FXIIa inh 15 and EP2 confirm inactive.
For Cc1ccc(NC(=O)CSc2nc3c(C)ccc(C)c3cc2C#N)cc1C the results were EP2 modulator 17 and EP2 antag 11.

Source: PubChem BioAssay (several laboratories)
